Measurements taken from ChEMBL document CHEMBL1129271, “Synthesis and biological evaluation of certain alkenyldiarylmethanes as anti-HIV-1 agents which act as non-nucleoside reverse transcriptase inhibitors” (J Med Chem, 1996).
pEC50, pIC50: −log10 of the molar value. The source made the active and inactive calls. No cut-off for these calls is given here.

What was measured:
CCRF-CEM [1] = assay: (§1) The compound was evaluated for prevention of the cytopathic effect of HIV-1 for cytopathicity of HIV-1RF in CEM-SS cells; NA= not active; format: functional, cell-based, Homo sapiens
In short: (§2)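 XTT-based microtiter assay of protection from HIV-1 cytopathic effect in CEM-SS cells, read as percent of uninfected drug-free control. EC50 is the concentration giving 50% protection in infected cultures. IC50 is the concentration giving 50% death of mock-infected cells. Values are averages of at least two determinations. Results were confirmed by supernatant RT and p24 levels.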

CCRF-CEM [2] = assay: The compound was tested for cytotoxicity in CEM-SS cells for mock-infected CEM cells.; format: functional, cell-based; settings: Homo sapiens; in short: as §2
CCRF-CEM [3] = assay: The compound was evaluated for prevention of the cytopathic effect of HIV-1 for cytopathicity of HIV-1RF in CEM-SS cells.; format: functional, cell-based; settings: Homo sapiens; in short: as §2
[4] = (§3) The therapeutic index of the compound is evaluated.; format: functional
CCRF-CEM [5] = assay: 50% cytotoxic concentration for mock-infected CEM cells; format: functional, cell-based; settings: Homo sapiens; in short: as §2
[6] = as §3; settings: read-out: IC50/EC50
CCRF-CEM [7] = assay: as §1; format: functional, cell-based; settings: Homo sapiens; in short: as §2

| SMILES | EC50 (CCRF-CEM [1]) | pIC50 (CCRF-CEM [2]) | pEC50 (CCRF-CEM [3]) | pIC50 (CCRF-CEM [5]) | also measured |
| --- | --- | --- | --- | --- | --- |
| CCCCCC=C(c1cc(Br)cc(C(=O)OC)c1OC)c1cc(Br)cc(C(=O)OC)c1OC | Not Active | 4.36 | – | – | – |
| CCCCCCCCCCCCCCCC=C(c1cc(Br)c(OC)c(C(=O)OC)c1)c1cc(Br)c(OC)c(C(=O)OC)c1 | – | < 4.55 | < 4.55 | – | – |
| CCCCCCCCCC=C(c1cc(Br)c(OC)c(C(=O)OC)c1)c1cc(Br)c(OC)c(C(=O)OC)c1 | – | < 4.52 | < 4.52 | – | – |
| CCCCCC=C(c1cc(Cl)c(OC)c(C(=O)OC)c1)c1cc(Cl)c(OC)c(C(=O)OC)c1 | – | – | 4.80 | < 4.54 | IC50/EC50 [4]: > 1.8 |
| CCCCCC=C(c1cc(Cl)c(OC)c(C(=O)N(C)C)c1)c1cc(Cl)c(OC)c(C(=O)N(C)C)c1 | Not Active | – | – | 4.68 | – |
| CCCCCC=C(c1cc(Br)c(O)c(C(=O)O)c1)c1cc(Br)c(O)c(C(=O)O)c1.N.N | Not Active | 3.82 | – | – | – |
| COC(=O)c1cc(C(=CCCBr)c2cc(Cl)c(OC)c(C(=O)OC)c2)cc(Cl)c1OC | – | 4.74 | 5.10 | – | selectivity ratio [6]: 2.2 |
| CCCCCC=C(c1cc(Cl)c(OC)c(C(=O)NC)c1)c1cc(Cl)c(OC)c(C(=O)NC)c1 | Not Active | – | – | 4.68 | – |
| CCCCCC=C(c1cc(Cl)c(O)c(C(=O)O)c1)c1cc(Cl)c(O)c(C(=O)O)c1 | – | – | < 4.04 | < 4.04 | – |
| CCCCCC=C(c1cc(Cl)c(OC)c(C(N)=O)c1)c1cc(Cl)c(OC)c(C(N)=O)c1 | Not Active | – | – | 4.51 | – |
| CCCCCC=C(c1cc(Cl)c(OC)c(C(=O)O)c1)c1cc(Cl)c(OC)c(C(=O)O)c1 | – | – | – | 4.08 | NA (CCRF-CEM [7]): inactive |
| CCCCCC=C(c1cc(Cl)c(O)c(C(=O)NO)c1)c1cc(Cl)c(O)c(C(=O)NO)c1 | Not Active | 4.43 | – | – | – |
